Reference: ChEMBL document CHEMBL3804789, “5-Ene-4-thiazolidinones induce apoptosis in mammalian leukemia cells” (Eur J Med Chem, 2016)
pIC50: −log10 of the molar value. Calls of active or inactive are those of the source. The calls are words filed in the database; no cut-off is given here.

Experiments:
[1] = (§1) Antiproliferative activity against human HL60 cells after 72 hrs by MTT assay; type: functional, cell-based; conditions: HL-60, 72 h
Method in brief: (§2)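 MTT viability after 72 h continuous exposure. Cells seeded 24 h beforehand at 2,000/well (adherent) or 10,000/well (suspension), then given 0, 0.01, 0.1, 0.5, 1.0 or 10.0 μM compound diluted from 10 mM DMSO stock into RPMI or DMEM with 10% FBS, 37°C, 5% CO2. IC50 taken as concentration killing 50% of cells versus untreated culture.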

[2] = Antiproliferative activity against human SKOV3 cells after 72 hrs by MTT assay; type: functional, cell-based; conditions: SK-OV-3, 72 h; method in brief: as §2
[3] = target: T1, c-Jun N-terminal kinase, JNK (Homo sapiens) (UniProt P45983+P53779+P45984); assay: Inhibition of JNK in human HL60 cells assessed as increase in phosphorylated STAT3 expression at 0.1 to 1 uM after 48 hrs by Western blot analysis; type: cell-based; conditions: HL-60
Method in brief: (§3)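 HL-60 cells exposed 48 h; proteins isolated, resolved by SDS/PAGE, transferred to PVDF and immunoblotted. Equal loading checked by re-probing the same membrane for beta-actin. Peroxidase-labelled secondary antibodies at 1:5,000.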

MCF7 = assay: Antiproliferative activity against human MCF7 cells after 72 hrs by MTT assay; type: functional, cell-based; conditions: MCF7, 72 h; method in brief: as §2
[4] = target: MAP kinase p38 (Homo sapiens) (UniProt O15264+Q15759+Q16539+P53778); assay: Induction of MAPK p38 phosphorylation in human HL60 cells at 0.1 to 1 uM after 48 hrs by Western blot analysis; type: cell-based; conditions: HL-60; method in brief: as §3
HL-60 [5] = assay: Cytotoxicity against human HL60 cells assessed as reduction in cell survival up to 1 uM treated for 30 mins with ROS scavenger N-acetylcysteine measured after 72 hrs by MTT assay; type: functional, cell-based
[6] = target: T1, c-Jun N-terminal kinase, JNK (Homo sapiens); assay: Inhibition of JNK phosphorylation in human HL60 cells at 0.1 to 1 uM after 48 hrs by Western blot analysis; type: cell-based; conditions: HL-60; method in brief: as §3
[7] = Antiproliferative activity against HEK293T cells after 72 hrs by MTT assay; type: cell-based; conditions: Homo sapiens, HEK-293T; method in brief: as §2
[8] = Antiproliferative activity against mouse KS483 cells after 72 hrs by MTT assay; type: cell-based; conditions: KS483, 72 h; method in brief: as §2
HL-60 [9] = assay: Induction of apoptosis in human HL60 cells assessed as decrease in cyclinD3 expression at 0.1 to 1 uM after 48 hrs by Western blot analysis; type: functional, cell-based; method in brief: as §3
HL60/ADR [10] = assay: Antiproliferative activity against human HL60/ADR cells at 0.01 to 10 uM by MTT assay; type: functional, cell-based; conditions: TDE = time-dependent effect
Method in brief: (§4)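 MTT viability: cells seeded 24 h at 2,000 (adherent) or 10,000 (suspension) per well, then exposed 72 h to 0.01-10.0 μM (0, 0.01, 0.1, 0.5, 1.0, 10.0 μM), diluted from 10 mM DMSO stock into medium with 10% FBS. IC50 is concentration killing 50% of cells relative to untreated control.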

[11] = target: Mitogen-activated protein kinase; ERK1/ERK2 (Homo sapiens) (UniProt P27361+P28482); assay: Activation of ERK1/2 in human HL60 cells at 0.1 to 1 uM after 48 hrs by Western blot analysis; type: cell-based; conditions: HL-60; method in brief: as §3
Chain of Mitogen-activated protein kinase; ERK1/ERK2 (Homo sapiens) (P27361 whole entry, looked up): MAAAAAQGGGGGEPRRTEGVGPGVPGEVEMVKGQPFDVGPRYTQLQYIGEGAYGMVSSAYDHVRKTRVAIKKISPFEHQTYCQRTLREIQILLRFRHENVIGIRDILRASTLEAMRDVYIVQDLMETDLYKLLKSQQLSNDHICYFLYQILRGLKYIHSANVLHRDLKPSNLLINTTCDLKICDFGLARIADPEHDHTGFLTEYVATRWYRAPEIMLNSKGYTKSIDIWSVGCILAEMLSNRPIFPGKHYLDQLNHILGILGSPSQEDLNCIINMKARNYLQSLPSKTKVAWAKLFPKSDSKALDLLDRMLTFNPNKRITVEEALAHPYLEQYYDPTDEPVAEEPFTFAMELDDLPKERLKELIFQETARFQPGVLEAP
Chain of Mitogen-activated protein kinase; ERK1/ERK2 (Homo sapiens) (P28482 whole entry, looked up): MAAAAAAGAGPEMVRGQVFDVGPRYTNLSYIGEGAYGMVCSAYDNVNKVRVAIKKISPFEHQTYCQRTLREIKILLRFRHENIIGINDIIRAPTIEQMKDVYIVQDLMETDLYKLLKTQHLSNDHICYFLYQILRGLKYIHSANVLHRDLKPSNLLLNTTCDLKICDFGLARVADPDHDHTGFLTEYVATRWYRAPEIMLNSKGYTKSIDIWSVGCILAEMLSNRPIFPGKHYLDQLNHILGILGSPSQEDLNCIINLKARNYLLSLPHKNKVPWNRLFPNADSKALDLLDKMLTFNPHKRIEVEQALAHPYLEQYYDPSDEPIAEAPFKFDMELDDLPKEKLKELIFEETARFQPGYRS

L1210 = assay: Antiproliferative activity against mouse L1210 cells after 72 hrs by MTT assay; type: functional, cell-based; conditions: L1210, 72 h; method in brief: as §2
HL60/ADR [12] = assay: Cytotoxicity against human HL60/ADR cells assessed as reduction in cell survival up to 1 uM treated for 30 mins with ROS scavenger N-acetylcysteine measured after 72 hrs by MTT assay; type: functional, cell-based
HL-60 [13] = assay: Induction of apoptosis in human HL60 cells assessed as increase in Bax expression at 0.1 to 1 uM after 48 hrs by Western blot analysis; type: functional, cell-based; method in brief: as §3
L929 = assay: Antiproliferative activity against mouse L929 cells after 72 hrs by MTT assay; type: functional, cell-based; conditions: L929, 72 h; method in brief: as §2
HL60/ADR [14] = assay: (§5) Antiproliferative activity against human HL60/ADR cells after 72 hrs by MTT assay; type: functional, cell-based; method in brief: as §2
[15] = as §5; type: functional, cell-based; method in brief: as §2
HL60/ADR [16] = assay: Cytotoxicity against human HL60/ADR cells assessed as reduction in cell survival up to 1 uM treated for 30 mins with ROS scavenger ascorbic acid measured after 72 hrs by MTT assay; type: functional, cell-based
HL-60 [17] = assay: as §1; type: functional, cell-based; method in brief: as §2
HL-60 [18] = assay: Antiproliferative activity against human HL60 cells at 0.01 to 10 uM by MTT assay; type: functional, cell-based; conditions: TDE = time-dependent effect; method in brief: as §4
HL-60 [19] = assay: Induction of apoptosis in human HL60 cells assessed as increase in p21 expression at 0.1 to 1 uM after 48 hrs by Western blot analysis; type: functional, cell-based; method in brief: as §3
[20] = Cell cycle arrest in human HL60 cells assessed as accumulation at G0/G1 phase at 0.1 to 1 uM after 8 to 48 hrs by propidium iodide staining based flow cytometry; type: functional; conditions: HL-60
Method in brief: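 HL-60 cells treated 8 and 48 h, washed in PBS, fixed in 70% ethanol and stored at -20°C. Then RNase (10 µg/ml) 30 min at 37°C, propidium iodide (5 µg/ml) 30 min, and cell-cycle distribution read by flow cytometry.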

HL-60 [21] = assay: Induction of apoptosis in human HL60 cells assessed as apoptotic cells at 0.1 to 1 uM after 48 hrs by Annexin V-FITC/propidium iodide staining based fluorescence microscopic analysis; type: functional, cell-based
Method in brief: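 HL-60 cells treated 48 h, pelleted at 2,000 rpm, washed twice in PBS and incubated 15 min in Annexin V binding buffer with 1/20 volume FITC-Annexin V and PI (20.0 μg/mL). Cells examined by fluorescence microscopy on duplicate slides, >500 cells counted per sample.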

HL-60 [22] = assay: Cytotoxicity against human HL60 cells assessed as reduction in cell survival up to 1 uM treated for 30 mins with ROS scavenger ascorbic acid measured after 72 hrs by MTT assay; type: functional, cell-based
HL-60 [23] = assay: Induction of apoptosis in human HL60 cells assessed as increase in CDK1 expression at 0.1 to 1 uM after 48 hrs by Western blot analysis; type: functional, cell-based; method in brief: as §3
[24] = target: T2, Endonuclease G, mitochondrial (Homo sapiens) (UniProt Q14249); assay: Activation of endonuclease G in human HL60 cells at 0.1 to 1 uM after 48 hrs by Western blot analysis; type: cell-based; conditions: HL-60; method in brief: as §3
T2 sequence (whole entry): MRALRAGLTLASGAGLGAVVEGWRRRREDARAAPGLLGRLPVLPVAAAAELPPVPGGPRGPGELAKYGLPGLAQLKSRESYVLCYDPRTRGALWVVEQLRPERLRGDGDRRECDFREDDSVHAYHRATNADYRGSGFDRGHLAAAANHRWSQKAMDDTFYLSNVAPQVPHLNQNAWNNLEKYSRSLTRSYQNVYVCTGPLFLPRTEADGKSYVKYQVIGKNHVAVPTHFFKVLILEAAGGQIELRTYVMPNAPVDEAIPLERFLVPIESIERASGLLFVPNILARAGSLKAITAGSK

[25] = Antiproliferative activity against human HL60 cells measured at 6 hrs by MTT assay; type: functional, cell-based; conditions: HL-60, 6 h
Method in brief: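 Exposure-time series in HL-60 cells: compound present for 3, 6, 24, 48 or 72 h, viability then read by MTT. IC50 is concentration killing 50% of cells relative to untreated culture.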

Jurkat = assay: Antiproliferative activity against human Jurkat cells after 72 hrs by MTT assay; type: functional, cell-based; method in brief: as §2
[26] = target: T3, Retinoblastoma-associated protein (Homo sapiens) (UniProt P06400); assay: Inhibition of retinoblastoma protein phosphorylation in human HL60 cells at 0.1 to 1 uM after 48 hrs by Western blot analysis; type: cell-based; conditions: HL-60; method in brief: as §3
T3 sequence (whole entry): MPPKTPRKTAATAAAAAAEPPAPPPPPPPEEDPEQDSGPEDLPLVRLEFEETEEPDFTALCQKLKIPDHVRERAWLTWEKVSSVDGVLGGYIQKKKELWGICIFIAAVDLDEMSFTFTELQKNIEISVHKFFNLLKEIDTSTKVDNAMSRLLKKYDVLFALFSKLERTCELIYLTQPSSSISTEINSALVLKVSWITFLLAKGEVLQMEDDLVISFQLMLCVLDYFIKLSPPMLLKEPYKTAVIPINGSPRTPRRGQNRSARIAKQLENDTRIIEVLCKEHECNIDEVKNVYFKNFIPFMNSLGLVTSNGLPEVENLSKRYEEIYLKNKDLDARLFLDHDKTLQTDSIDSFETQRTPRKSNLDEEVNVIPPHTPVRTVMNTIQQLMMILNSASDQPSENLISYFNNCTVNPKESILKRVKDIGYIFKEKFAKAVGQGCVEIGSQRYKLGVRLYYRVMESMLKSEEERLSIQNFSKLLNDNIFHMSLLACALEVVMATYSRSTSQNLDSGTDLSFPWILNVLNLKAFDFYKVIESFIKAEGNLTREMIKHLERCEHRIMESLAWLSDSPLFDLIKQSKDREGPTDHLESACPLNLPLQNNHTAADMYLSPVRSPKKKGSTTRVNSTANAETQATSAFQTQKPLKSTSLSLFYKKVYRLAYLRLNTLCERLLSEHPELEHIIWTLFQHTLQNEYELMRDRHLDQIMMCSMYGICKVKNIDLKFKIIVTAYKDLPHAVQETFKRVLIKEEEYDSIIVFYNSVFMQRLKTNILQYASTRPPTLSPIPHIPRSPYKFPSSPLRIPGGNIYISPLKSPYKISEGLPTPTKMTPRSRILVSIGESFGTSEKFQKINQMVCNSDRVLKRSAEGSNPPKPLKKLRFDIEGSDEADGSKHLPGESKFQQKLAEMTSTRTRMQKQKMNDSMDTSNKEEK

HL-60 [27] = assay: Induction of apoptosis in human HL60 cells assessed as decrease in Bcl-XL expression at 0.1 to 1 uM after 48 hrs by Western blot analysis; type: functional, cell-based; method in brief: as §3

For `CC(=O)Oc1ccc(N2C(=O)/C(=C/N3N=C(c4ccccc4)CC3c3ccccc3O)SC2=S)cc1` (stereo unspecified), the pIC50 [1] was 5.03 and the pIC50 [2] was 6.61.
Work on `O=C1/C(=C/N2N=C(c3ccc4ccccc4c3)CC2c2ccccc2O)SC(=S)N1c1cccnc1` (stereo unspecified) yielded a pIC50 [1] of 5.39 and a pIC50 [2] of 5.25.
With `COc1ccc(C2CC(c3ccc4ccccc4c3)=NN2/C=C2\SC(=S)N(c3ccc(OC(C)=O)cc3)C2=O)cc1` (stereo unspecified) the pIC50 [1] was < 5.00 and the pIC50 [2] was 5.96.
`O=C1NC(=S)S/C1=C\N1N=C(c2ccc3ccccc3c2)CC1c1ccc(Cl)cc1` (stereo unspecified) gave a pIC50 [1] of 6.40 and a pIC50 [2] of 6.79.
In the case of `CC(=O)Oc1cccc(N2C(=O)/C(=C/N3N=C(c4ccccc4)CC3c3ccc(N(C)C)cc3)SC2=S)c1` (stereo unspecified), the pIC50 [1] was 7.00 and the pIC50 [2] was < 5.00.
With `CC(=O)Oc1cccc(N2C(=O)/C(=C/N3N=C(c4ccccc4)CC3c3ccccc3O)SC2=S)c1` (stereo unspecified) the inhibition [3] was “Active”, the pIC50 (MCF7) was 5.08 and the Activity [4] was “Active”. The Activity (HL-60 [5]) was “inactive”, the inhibition [6] was “Active” and the pIC50 [7] was < 5.00. For the same compound, the pIC50 [8] was < 5.00, the Activity (HL-60 [9]) was “Active” and the Activity (HL60/ADR [10]) was “tde”. For the same compound, the Activity [11] was “Active”, the pIC50 (L1210) was 6.15 and the Activity (HL60/ADR [12]) was “inactive”. The Activity (HL-60 [13]) was “Active”, the pIC50 (L929) was < 5.00 and the Activity (HL60/ADR [14]) was “Dose-dependent effect”. For the same compound, the pIC50 [15] was 6.00, the Activity (HL60/ADR [16]) was “inactive” and the Activity (HL-60 [17]) was “Dose-dependent effect”. For the same compound, the pIC50 [1] was 6.93, the Activity (HL-60 [18]) was “tde” and the Activity (HL-60 [19]) was “Active”. The pIC50 [2] was < 5.00, the Activity [20] was “Active” and the Activity (HL-60 [21]) was “Active”. For the same compound, the Activity (HL-60 [22]) was “inactive”, the Activity (HL-60 [23]) was “Active” and the Activity [24] was “Active”. For the same compound, the pIC50 [25] was 6.30, the pIC50 (Jurkat) was 5.96 and the inhibition [26] was “Active”. The Activity (HL-60 [27]) was “Active”.
In the case of `CN1C(=O)/C(=C/N2N=C(c3ccc4ccccc4c3)CC2c2ccccc2O)SC1=S` (stereo unspecified), the pIC50 [1] was < 5.00 and the pIC50 [2] was < 5.00.
Work on `CC(=O)Oc1cccc(N2C(=O)/C(=C/N3N=C(c4ccc5ccccc5c4)CC3c3ccc(Cl)cc3)SC2=S)c1` (stereo unspecified) yielded a pIC50 [1] of 5.99 and a pIC50 [2] of 5.62.
`CN1C(=O)/C(=C/N2N=C(c3ccccc3)CC2c2ccccc2O)SC1=S` (stereo unspecified) showed a pIC50 [1] of 5.54 and a pIC50 [2] of 6.47.
For `CC(=O)Oc1ccc(N2C(=O)/C(=C/N3N=C(c4ccc5ccccc5c4)CC3c3ccc(Cl)cc3)SC2=S)cc1` (stereo unspecified), the pIC50 [1] was 5.74 and the pIC50 [2] was < 5.00.
For `O=C1NC(=S)S/C1=C\N1N=C(c2ccc(Cl)cc2)CC1c1ccc(Cl)cc1` (stereo unspecified), the pIC50 [1] was < 5.00 and the pIC50 [2] was 5.04.
